Measurements from ChEMBL document CHEMBL1926577, “Novel 1,3,4-heterodiazole analogues: synthesis and in-vitro antitumor activity” (2012).

Tests used:
Assay type in all cases: functional
SNB-75 = assay: Growth inhibition of human SNB75 cells at 10 uM after 48 hrs by coulter counter method; conditions: SNB-75, 48 h, read-out: GI
In short: (§1)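 NCI 60-cell-line panel, single dose. Compound dissolved first in DMSO, then diluted in phosphate-buffered saline so that every final dilution held under 1% DMSO. Duplicate wells received cells at 6 × 10⁴ cells/ml. Controls held PBS/DMSO at the same dilution. Plates were incubated 48 h at 37 °C under 5% CO₂. Cells were then diluted 10-fold in saline and counted on a Coulter counter, with counts corrected for the dilution. Results are given as percent growth inhibition.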

A498 = assay: Growth inhibition of human A498 cells at 10 uM after 48 hrs by coulter counter method; conditions: A498, 48 h, read-out: GI; in short: as §1
M14 = assay: Growth inhibition of human M14 cells at 10 uM after 48 hrs by coulter counter method; conditions: M14, 48 h, read-out: GI; in short: as §1
SK-MEL-5 = assay: Growth inhibition of human SK-MEL-5 cells at 10 uM after 48 hrs by coulter counter method; conditions: SK-MEL-5, 48 h, read-out: GI; in short: as §1
CAKI-1 = assay: Growth inhibition of human Caki1 cells at 10 uM after 48 hrs by coulter counter method; conditions: CAKI-1, 48 h, read-out: GI; in short: as §1
TK-10 = assay: Growth inhibition of human TK10 cells at 10 uM after 48 hrs by coulter counter method; conditions: TK-10, 48 h, read-out: GI; in short: as §1
UACC-257 = assay: Growth inhibition of human UACC257 cells at 10 uM after 48 hrs by coulter counter method; conditions: UACC-257, 48 h, read-out: GI; in short: as §1
NCI-H226 = assay: Growth inhibition of human NCI-H226 cells at 10 uM after 48 hrs by coulter counter method; conditions: NCI-H226, 48 h, read-out: GI; in short: as §1
786-0 = assay: Growth inhibition of human 786-0 cells at 10 uM after 48 hrs by coulter counter method; conditions: 786-0, 48 h, read-out: GI; in short: as §1
PC-3 = assay: Growth inhibition of human PC3 cells at 10 uM after 48 hrs by coulter counter method; conditions: PC-3, 48 h, read-out: GI; in short: as §1
MOLT-4 = assay: Growth inhibition of human MOLT4 cells at 10 uM after 48 hrs by coulter counter method; conditions: MOLT-4, 48 h, read-out: GI; in short: as §1
U-251 = assay: Growth inhibition of human U251 cells at 10 uM after 48 hrs by coulter counter method; conditions: U-251, 48 h, read-out: GI; in short: as §1
SF-268 = assay: Growth inhibition of human SF268 cells at 10 uM after 48 hrs by coulter counter method; conditions: SF-268, 48 h, read-out: GI; in short: as §1
NCI-H322M = assay: Growth inhibition of human NCI-H322M cells at 10 uM after 48 hrs by coulter counter method; conditions: read-out: GI; in short: as §1
ACHN = assay: Growth inhibition of human ACHN cells at 10 uM after 48 hrs by coulter counter method; conditions: read-out: GI; in short: as §1
IGROV-1 = assay: Growth inhibition of human IGROV1 cells at 10 uM after 48 hrs by coulter counter method; conditions: IGROV-1, 48 h, read-out: GI; in short: as §1
HCT-15 = assay: Growth inhibition of human HCT15 cells at 10 uM after 48 hrs by coulter counter method; conditions: HCT-15, 48 h, read-out: GI; in short: as §1
HT-29 = assay: Growth inhibition of human HT-29 cells at 10 uM after 48 hrs by coulter counter method; conditions: HT-29, 48 h, read-out: GI; in short: as §1
HL-60(TB) = assay: Growth inhibition of human HL-60(TB) cells at 10 uM after 48 hrs by coulter counter method; conditions: HL-60, 48 h, read-out: GI
In short: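 Single-dose screen on the NCI 60-line panel (leukemia subpanel). Compound is dissolved in DMSO and diluted in PBS, with final DMSO below 1%. Duplicate wells hold 6 × 10⁴ cells/ml at 37 °C, 5% CO₂, for 48 h. Cells are counted by Coulter counter after 10-fold saline dilution. Read-out is percent growth versus PBS/DMSO controls, expressed as % growth inhibition.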

UO-31 = assay: Growth inhibition of human UO31 cells at 10 uM after 48 hrs by coulter counter method; conditions: UO-31, 48 h, read-out: GI; in short: as §1
RPMI-8226 = assay: Growth inhibition of human RPMI8226 cells at 10 uM after 48 hrs by coulter counter method; conditions: RPMI-8226, 48 h, read-out: GI; in short: as §1
MCF7 = assay: Growth inhibition of human MCF7 cells at 10 uM after 48 hrs by coulter counter method; conditions: MCF7, 48 h, read-out: GI; in short: as §1
KM12 = assay: Growth inhibition of human KM12 cells at 10 uM after 48 hrs by coulter counter method; conditions: KM12, 48 h, read-out: GI; in short: as §1
UACC-62 = assay: Growth inhibition of human UACC62 cells at 10 uM after 48 hrs by coulter counter method; conditions: UACC-62, 48 h, read-out: GI; in short: as §1
SN12C = assay: Growth inhibition of human SN12C cells at 10 uM after 48 hrs by coulter counter method; conditions: read-out: GI; in short: as §1
MDA-MB-435 = assay: Growth inhibition of human MDA-MB-435 cells at 10 uM after 48 hrs by coulter counter method; conditions: MDA-MB-435, 48 h, read-out: GI; in short: as §1
Malme-3M = assay: Growth inhibition of human MALME-3M cells at 10 uM after 48 hrs by coulter counter method; conditions: read-out: GI; in short: as §1
K562 = assay: Growth inhibition of human K562 cells at 10 uM after 48 hrs by coulter counter method; conditions: K562, 48 h, read-out: GI; in short: as §1
HCT-116 = assay: Growth inhibition of human HCT116 cells at 10 uM after 48 hrs by coulter counter method; conditions: HCT-116, 48 h, read-out: GI; in short: as §1
SK-MEL-28 = assay: Growth inhibition of human SK-MEL-28 cells at 10 uM after 48 hrs by coulter counter method; conditions: SK-MEL-28, 48 h, read-out: GI; in short: as §1
T47D = assay: Growth inhibition of human T47D cells at 10 uM after 48 hrs by coulter counter method; conditions: read-out: GI; in short: as §1
MDA-MB-468 = assay: Growth inhibition of human MDA-MB-468 cells at 10 uM after 48 hrs by coulter counter method; conditions: MDA-MB-468, 48 h, read-out: GI; in short: as §1
LOX IMVI = assay: Growth inhibition of human LOXIMVI cells at 10 uM after 48 hrs by coulter counter method; conditions: read-out: GI; in short: as §1
EKVX = assay: Growth inhibition of human EKVX cells at 10 uM after 48 hrs by coulter counter method; conditions: read-out: GI; in short: as §1
NCI/ADR-RES = assay: Growth inhibition of human NCI/ADR-RES cells at 10 uM after 48 hrs by coulter counter method; conditions: read-out: GI; in short: as §1
SF-295 = assay: Growth inhibition of human SF295 cells at 10 uM after 48 hrs by coulter counter method; conditions: SF-295, 48 h, read-out: GI; in short: as §1
SK-MEL-2 = assay: Growth inhibition of human SK-MEL-2 cells at 10 uM after 48 hrs by coulter counter method; conditions: SK-MEL-2, 48 h, read-out: GI; in short: as §1
SR = assay: Growth inhibition of human SR cells at 10 uM after 48 hrs by coulter counter method; conditions: read-out: GI; in short: as §1
OVCAR-8 = assay: Growth inhibition of human OVCAR8 cells at 10 uM after 48 hrs by coulter counter method; conditions: OVCAR-8, 48 h, read-out: GI; in short: as §1
SNB-19 = assay: Growth inhibition of human SNB19 cells at 10 uM after 48 hrs by coulter counter method; conditions: SNB-19, 48 h, read-out: GI; in short: as §1
NCI-H522 = assay: Growth inhibition of human NCI-H522 cells at 10 uM after 48 hrs by coulter counter method; conditions: NCI-H522, 48 h, read-out: GI; in short: as §1
NCI-H23 = assay: Growth inhibition of human NCI-H23 cells at 10 uM after 48 hrs by coulter counter method; conditions: NCI-H23, 48 h, read-out: GI; in short: as §1
CCRF-CEM = assay: Growth inhibition of human CCRF-CEM cells at 10 uM after 48 hrs by coulter counter method; conditions: read-out: GI; in short: as §1
BT-549 = assay: Growth inhibition of human BT549 cells at 10 uM after 48 hrs by coulter counter method; conditions: BT-549, 48 h, read-out: GI; in short: as §1
A549 = assay: Growth inhibition of human A549 cells at 10 uM after 48 hrs by coulter counter method; conditions: A549, 48 h, read-out: GI; in short: as §1

O=C(CCN1CCCCC1)Nc1nnc(-c2ccc(Cl)cc2)s1
inhibition of growth at 10 µM (SNB-75): < 10%
inhibition of growth at 10 µM (A498): 11.6%
inhibition of growth at 10 µM (M14): < 10%
inhibition of growth at 10 µM (SK-MEL-5): 24.7%
inhibition of growth at 10 µM (CAKI-1): 18.8%
inhibition of growth at 10 µM (TK-10): < 10%
inhibition of growth at 10 µM (UACC-257): < 10%
inhibition of growth at 10 µM (NCI-H226): < 10%
inhibition of growth at 10 µM (786-0): < 10%
inhibition of growth at 10 µM (PC-3): < 10%
inhibition of growth at 10 µM (MOLT-4): < 10%
inhibition of growth at 10 µM (U-251): 12%
inhibition of growth at 10 µM (SF-268): < 10%
inhibition of growth at 10 µM (NCI-H322M): < 10%
inhibition of growth at 10 µM (ACHN): < 10%
inhibition of growth at 10 µM (IGROV-1): < 10%
inhibition of growth at 10 µM (HCT-15): < 10%
inhibition of growth at 10 µM (HT-29): < 10%
inhibition of growth at 10 µM (HL-60(TB)): < 10%
inhibition of growth at 10 µM (UO-31): 28.6%
inhibition of growth at 10 µM (RPMI-8226): < 10%
inhibition of growth at 10 µM (MCF7): < 10%
inhibition of growth at 10 µM (KM12): < 10%
inhibition of growth at 10 µM (UACC-62): < 10%
inhibition of growth at 10 µM (SN12C): < 10%
inhibition of growth at 10 µM (MDA-MB-435): < 10%
inhibition of growth at 10 µM (Malme-3M): 10.7%
inhibition of growth at 10 µM (K562): < 10%
inhibition of growth at 10 µM (HCT-116): < 10%
inhibition of growth at 10 µM (SK-MEL-28): < 10%
inhibition of growth at 10 µM (T47D): < 10%
inhibition of growth at 10 µM (MDA-MB-468): < 10%
inhibition of growth at 10 µM (LOX IMVI): < 10%
inhibition of growth at 10 µM (EKVX): 20.4%
inhibition of growth at 10 µM (NCI/ADR-RES): < 10%
inhibition of growth at 10 µM (SF-295): 11%
inhibition of growth at 10 µM (SK-MEL-2): < 10%
inhibition of growth at 10 µM (SR): 11.9%
inhibition of growth at 10 µM (OVCAR-8): < 10%
inhibition of growth at 10 µM (SNB-19): < 10%
inhibition of growth at 10 µM (NCI-H522): 19.5%
inhibition of growth at 10 µM (NCI-H23): < 10%
inhibition of growth at 10 µM (CCRF-CEM): < 10%
inhibition of growth at 10 µM (BT-549): < 10%
inhibition of growth at 10 µM (A549): < 10%
